This data set is described as follows: Toxicity liver stage against HepG2, at 10uM. Format: cell-based. Set-up: test concentration 10 uM, cell line HepG2-A16-CD81EGFP. Particulars: human, HepG2-A16-CD81EGFP cells; read-out: INHIBITION
In short, it runs like this:
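Uninfected HepG2-A16-CD81EGFP cells, 3 × 10^3 per well, 1536-well, plated on prespotted compound at 10 μM final, parasite-free screening media added to match infected plates; puromycin 10 μM positive, DMSO 0.5% negative; run in parallel with 48 h PbLuc assay at 37 °C, 5% CO2; viability by CellTiter-Glo luminescence, normalized to controls.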
On to `CC(=O)N1CCC(NC2(Cc3cc(CN(C)C)on3)COC2)CC1`, for which the cytotoxicity at 10 µM was -1.38%.

Consider `CC(=O)c1cc2ncc(C(=O)NC3CCCCC3)cc2[nH]1`, for which the cytotoxicity at 10 µM is 0.0039%. Take `CCN(CC)C(=O)Cn1nc(C(C)C)c2cnn(C(C)(C)C)c2c1=O`: the cytotoxicity at 10 µM is 0.703%. Take `CN(C)C(CNS(=O)(=O)c1cc(F)ccc1F)c1cccn1C` (configuration not stated): the cytotoxicity at 10 µM came to 1.33%. Consider `Cn1nc(CNS(=O)(=O)Cc2ccccc2F)c2c1CCCC2`, for which the cytotoxicity at 10 µM is -0.0785%. Take `CCN1C[C@@H]2CN(S(=O)(=O)c3cccs3)C[C@@H]2C1=O`: the cytotoxicity at 10 µM is -2.42%. In the case of `COCC(=O)N1CCC2(CC1)CC(N1CCOCC1)c1ccc(C)cc12` (configuration not stated) it was -116%; in that of `CN1CCC2(Cc3ccccc3NC2=O)C1` (configuration not stated), 9.82%. In the case of `CCN1CCc2onc(CNc3ncccn3)c2C1` it was 0.927%; in that of `CCCS(=O)(=O)N1CCC2(CC1)CC(Nc1ncccn1)CO2` (configuration not stated), -0.00726%.

For the compound `O=C(NCCCN1CCOCC1)c1nc(-c2ccc3cc[nH]c3c2)no1`, the cytotoxicity at 10 µM was -0.663%. Turning to `CSCC[C@H](NC(=O)Cn1ccc2c(Cl)cccc21)C(=O)O`, the cytotoxicity at 10 µM was 4.18%. As to `CCC(CO)NC(=O)c1ccc2ccc(N(C)CC3CC3)n2c1` (configuration not stated), the cytotoxicity at 10 µM amounted to 4.82%. For the compound `Cc1cccc(CN2C[C@@H]3CCCO[C@@H]3[C@H](NS(C)(=O)=O)C2)n1`, the cytotoxicity at 10 µM is -8.06%.

For `Nc1nnnn1NCc1ccccc1C(F)(F)F`, the cytotoxicity at 10 µM is 5.56%.

For `CC(=O)NCc1ccc(-c2ccccc2C(=O)O)cn1`, the cytotoxicity at 10 µM turned out to be 1%.

As for `CCN(CC)S(=O)(=O)N1C[C@@H](O)[C@H](Oc2cccc(F)c2)C1`, the cytotoxicity at 10 µM was found to be 9.73%. Take `Cc1ccc(CC2COCCN(S(C)(=O)=O)C2)nc1` (configuration not stated): the cytotoxicity at 10 µM is -0.56%.

As to `CC(=O)N1CCC[C@@H](NCc2ccc(F)cc2)[C@@H]1c1ccc(C)s1`, the cytotoxicity at 10 µM was -22.1%. Regarding `Cc1cc(-c2cnc(C3CC3)nc2CN(C)C(=O)c2ccccn2)on1`, the cytotoxicity at 10 µM is -45%.

As for `Cc1c(C(=O)N2CCC2)nnn1-c1ccc2ncccc2c1`, the cytotoxicity at 10 µM was -2.29%. As for `Cc1nc(CSCCC(=O)Nc2cccc(N3CCNC3=O)c2)cs1`, the figure is 5.31%; as for `CC1CS(=O)(=O)CCN1CCCc1ccc(Cl)cc1` (configuration not stated), 9.28%; as for `CC(C)Oc1cccc(CN(C)C(=O)Cc2ccon2)c1`, -2.09%. Turning to `CCSCCC(C)NC(=O)Nc1cccn(C)c1=O` (configuration not stated), the cytotoxicity at 10 µM is -2.19%. Take `NC(=O)Nc1cccc(CNC(=O)CCCc2ccccc2)c1`: the cytotoxicity at 10 µM is -10.1%. As to `Cc1nc(CN2CCCN(Cc3nc4ccccc4o3)CC2)no1`, the cytotoxicity at 10 µM turned out to be 12.3%. In the case of `O=C(NCCOc1ccc(Cl)cn1)Nc1cccnc1`, the cytotoxicity at 10 µM is -2.3%. In the case of `CC(C)Nc1cccc(C(=O)NCC(O)c2cccc(F)c2)c1` (configuration not stated) it was 4.67%; in that of `CC(=O)Nc1nc(CS(=O)(=O)CCCc2ccccc2)cs1`, -1.2%.

In the case of `CSc1ccc(NC(=O)NCc2nncn2C2CC2)cc1F`, the cytotoxicity at 10 µM was determined as 0%. `CCCNC(=O)NCc1ccccc1NS(=O)(=O)c1ccccc1`: the cytotoxicity at 10 µM was determined as 10.3%. On to `COCc1ccccc1C(=O)N1CCN(C2=NCC(C)(C)S2)CC1`, for which the cytotoxicity at 10 µM was 6.11%. With `CC(C)CNC(=O)CC1OCCc2ccsc21` (configuration not stated), the cytotoxicity at 10 µM is -3.49%. As to `O=C(CC1CCCO1)Nc1cccc(N2CCN(CC3CC3)CC2)c1` (configuration not stated), the cytotoxicity at 10 µM is -0.699%. As to `CCN1CCN(C(=O)C2CCCc3[nH]ncc32)CC1` (configuration not stated), the cytotoxicity at 10 µM was -1.21%. Regarding `COc1ccc(CN(C)C(=O)NC(C)c2nncn2C)cc1F` (configuration not stated), the cytotoxicity at 10 µM is -2.85%. As to `CC(C)C(C(=O)N1CCN(Cc2ccccn2)CC1)n1cncn1` (configuration not stated), the cytotoxicity at 10 µM is -14.5%. Take `COCCCN1CCC(NC(=O)C2CC2)CC1`: the cytotoxicity at 10 µM was -5.02%. On to `CC(C)CNC(=O)CNC(=O)NC(C)COc1ccccc1F` (configuration not stated), for which the cytotoxicity at 10 µM was -0.956%. In the case of `CCS(=O)(=O)NCCCNc1cc(N2CCCC2CO)ncn1` (configuration not stated), the cytotoxicity at 10 µM was found to be 2.2%. As for `Cc1nc(C)n(CC2CN(CCc3ccccn3)CCO2)n1` (configuration not stated), the figure is 4.89%; as for `CC(C)Cn1cc(NCc2cscn2)cn1`, 3.86%; as for `Cc1noc(C2CCCN(CC(=O)N3CCNC(=O)C3)C2)n1` (configuration not stated), -13%. As for `CC(C)n1ccc(=O)nc1SC1CCN(c2ccccc2F)C1=O` (configuration not stated), the figure is 11.8%. As for `CCN(CC)C(=O)COc1ccnc2cc(OC)ccc12`, the figure is -2.17%; as for `O=C(c1ccc(F)cc1F)N1CCN(C(=O)C2CCCCC2)CC1`, -0.876%. Regarding `CC(Cn1cccn1)NC(=O)NCCN1CCc2ccccc2C1` (configuration not stated), the cytotoxicity at 10 µM was -4.45%. In the case of `CC(C)CN(CC(O)c1ccc(F)cc1)C(=O)c1cnsn1` (configuration not stated) it was -6.87%; in that of `Cc1nsc(N2CCc3sccc3C2)n1`, 7.03%; in that of `Cn1cccc1C(=O)N1CCN2C[C@H](Oc3cccnc3)C[C@H]2C1`, 3.58%. In the case of `Cc1ccccc1C(C(=O)NCc1nc(-c2ncccn2)no1)N(C)C` (configuration not stated), the cytotoxicity at 10 µM amounted to 3.09%.

Take `C=Cc1cccc(CN(Cc2cnn(C)c2)C2CC2)c1`: the cytotoxicity at 10 µM stood at 3%. Regarding `Cn1ncc2c(N3CCN4CCCCC4C3)nc(C3CCCC3)nc21` (configuration not stated), the cytotoxicity at 10 µM was -139%.

For `CCNc1ncc(CN(Cc2ccccc2)CC(C)CO)cn1` (configuration not stated), the cytotoxicity at 10 µM was 6.33%. As to `CCCc1nc(C)cc(N2CCC3(CCC(=O)N(CCCO)C3)CC2)n1`, the cytotoxicity at 10 µM was -5.81%. For `COc1cnc(N2C[C@H](CO)C[C@H](CN3CCOCC3)C2)nc1`, the cytotoxicity at 10 µM is -8.11%.

`COc1cc(F)ccc1-c1nc2c([nH]1)c(C1CC1)nn2C`: the cytotoxicity at 10 µM was -1.72%.

On to `CCc1nc(N2CCN(Cc3ncccc3C)CC2)c2cnn(C)c2n1`, for which the cytotoxicity at 10 µM is -6.46%.

As for `Cc1cnn(CCCn2c(C)cc(C(F)(F)F)cc2=O)c1`, the cytotoxicity at 10 µM turned out to be 0.529%.

Consider `CN(Cc1ccc2nonc2c1)C(=O)c1ccc(C2CCCO2)s1` (configuration not stated), for which the cytotoxicity at 10 µM worked out at 12.1%.

`O=C(O)[C@]12CCCN(Cc3cccnc3)[C@@H]1CCN(c1cnccn1)C2`: the cytotoxicity at 10 µM worked out at 4.63%. Take `Cc1cc2nc(-c3ccccc3)cc(NCC3CCS(=O)(=O)C3)n2n1` (configuration not stated): the cytotoxicity at 10 µM is 1.38%. With `COc1cccc(OC)c1C(=O)N1C[C@@H](CN(C)C)[C@@H](CO)C1`, the cytotoxicity at 10 µM was -4.51%.

`c1ccc(CN2CCC(NCCSc3cnn[nH]3)C2)cc1` (configuration not stated): the cytotoxicity at 10 µM stood at 1.12%. In the case of `CCOc1cccc(C(C(=O)O)N(C)Cc2cc(C)no2)c1` (configuration not stated) it was 4.64%; in that of `Cc1cc(N2CCOC(C(F)(F)F)C2)nc(-c2ccccc2)n1` (configuration not stated), -1.23%; in that of `Cc1ccc(N2CCC(N3C[C@@H](CN(C)C)[C@@H](CO)C3)CC2)cc1`, -0.608%. Regarding `CCn1nc(CC(C)C)cc1C(=O)NCCCOC`, the cytotoxicity at 10 µM was -18.8%. On to `CCn1nc(C)c(CNC(=O)c2cn(CCC3CCCCN3)nn2)c1C` (configuration not stated), for which the cytotoxicity at 10 µM is -1.96%. For `CN(C)C(=O)c1ccc2c(c1)N(C)C(CC(=O)NCc1ccno1)CO2` (configuration not stated), the cytotoxicity at 10 µM was found to be 12.4%.

Consider `Cc1cccc(C(=O)N2CCC(Cc3cnc4[nH]ccc4c3)CC2)n1`, for which the cytotoxicity at 10 µM was 12.2%.

Regarding `CN(Cc1cnn(C)c1)C(=O)NCCc1ccc2c(c1)OCO2`, the cytotoxicity at 10 µM is -12.4%.

With `Cc1cccc(CN2CCN(C(=O)c3cc(C4CC4)[nH]n3)CC2)c1`, the cytotoxicity at 10 µM was -5.38%. `Cc1ccc(NC2CCN(C(=O)CCNc3ncccn3)CC2)nn1`: the cytotoxicity at 10 µM is -7.69%. In the case of `CCn1ccnc1CN1CCCN(C(=O)c2ccnc(C)n2)CC1` it was -12.2%; in that of `Cc1ncc(CN2CCOC(CNc3cccnn3)C2)s1` (configuration not stated), -19.8%. As for `CN(Cc1noc(C2CC2)n1)C1CCN(CCS(C)(=O)=O)C1` (configuration not stated), the figure is -14.9%. `O=C(c1cnc(-c2ncccn2)s1)N1CCCC1Cn1cccn1` (configuration not stated): the cytotoxicity at 10 µM was -5.97%. In the case of `Cc1ccccc1OCCCC(=O)NC(C)c1nnc2n1CCC2` (configuration not stated), the cytotoxicity at 10 µM was -11.5%. Turning to `Cc1nnc(NC(=O)CN2CCCC2c2c(C)nn(C)c2C)s1` (configuration not stated), the cytotoxicity at 10 µM was -14.1%. As for `COc1ccccc1CC(=O)N1CCCC(c2cc(C)[nH]n2)C1` (configuration not stated), the figure is -21%; as for `c1cnn(CC2CN(CCc3ccncc3)CCO2)c1` (configuration not stated), 2.74%; as for `CC(NC(=O)NCc1cccc(N2CCCC2=O)c1)c1ccccc1` (configuration not stated), 4.52%. With `Cc1ccc(NCc2cncc3c2CCN(C(=O)C2CC=CC2)C3)nn1`, the cytotoxicity at 10 µM was -2.42%. Turning to `Cc1nn(C)cc1-c1cncn1CCN(C)C1CCCC1`, the cytotoxicity at 10 µM was -4.64%. For `CCCNC(=O)c1cc2c(s1)CCN2C(=O)CN(C)C`, the cytotoxicity at 10 µM was found to be 2.03%.

Regarding `CC(C)N1CCC2(C=C(C(=O)NC3CC3)c3ccccc32)CC1`, the cytotoxicity at 10 µM amounted to 1.29%. Turning to `CCOC1COC2(CCN(Cc3ccc(F)cc3)CC2)C1` (configuration not stated), the cytotoxicity at 10 µM is -0.508%.

Take `Cc1cccc(CN2C[C@@H]3COC[C@]3(COCC(=O)N(C)C)C2)n1`: the cytotoxicity at 10 µM was -1.95%. For `O=C(c1ccc(F)cc1)N1CCC2(CC1)CC(N1CCOCC1)C2`, the cytotoxicity at 10 µM was -7.52%. For `Cc1ccc(CN2CC[C@@H]3O[C@@H](C(=O)N4CCN(C)CC4)C[C@@H]32)cc1`, the cytotoxicity at 10 µM was -3.62%. As to `CC[C@@H]1N(Cc2ccc(C)s2)CCC[C@]12CCC(=O)N2C`, the cytotoxicity at 10 µM stood at 4.94%. For the compound `Cc1occc1C(=O)Nc1cccc(C(=O)OCC2CCCN2)c1` (configuration not stated), the cytotoxicity at 10 µM was -2.09%. As to `CC1CCN(C(=O)[C@@H]2C[C@@H]3CCN(CC4CCOCC4)C[C@@H]3O2)CC1`, the cytotoxicity at 10 µM came to 7.13%. As for `CCCNc1c(NC(=O)NCCOC)c(=O)oc2ccccc12`, the figure is -6.23%; as for `O=C(NC1CCC(O)CC1)c1ccc2nc(-c3ccccc3)cn2c1` (configuration not stated), 8.99%.

(Values after ChEMBL document CHEMBL4513216, “Probing the Open Global Health Chemical Diversity Library for Multistage-Active Starting Points for Next-Generation Antimalarials” (ACS Infect Dis, 2020).)
